Assay type in all cases: cell-based, Human
The subject of series [1] is caspases 3 and 7 in TK6 cells. As to the kind of experiment: Activation of caspases 3 and 7.
Series [2] deals with TK6 cells. As to the kind of experiment: Generation of reactive oxygen species. Conditions: for level of ROS generated: DEHP 234μM, MEHP 196μM (IC50's), cisplatin 13uM.
In series [3] the test system is TK6 cells. As to the kind of experiment: Cell viability / IC50 by trypan blue exclusion. Particulars: for IC50 (cell viability): same value expressed in mg/L. In outline:
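TK6 lymphoblasts were grown in RPMI 1640 with 10% FBS at 37°C, 5% CO2, and subcultured at 1×10^6 cells per 3.5 mL to keep exponential growth. Cells were exposed for 24, 48 or 72 h to test compound at 10–500 μM ([…]). Viability was counted by trypan blue exclusion on an automated cell counter, and the 50% inhibitory concentration was read from the viability curves.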

Series [4] concerns TK6 cells. Particulars: DEHP 234μM, MEHP 196μM (IC50's), valinomycin 11 uM.
The mark [5] stands for this setting: 24 hours exposure, DEHP and MEHP at IC50's, staurosporine 1 uM.
The mark [6] stands for this setting: 48 hours exposure, DEHP 234μM, MEHP 196μM (IC50's), staurosporine 1μM.
[7] abbreviates: read-out: IC50 (cell viability), 24 hours of exposure.
Setting [8] is: read-out: IC50 (cell viability), 48 hours of exposure.
Where [9] appears, read: read-out: IC50 (cell viability), 72 hours of exposure.

pIC50: −log10 of the molar value. Converted amounts (≈) assume the structure as drawn. “And” between values parts separate entries of the source, which are not always exact repeats. Equal entries are not always repeated. Where two headings read alike, the source gives them in different places.

Regarding `CCCCC(CC)COC(=O)c1ccccc1C(=O)O` (centres unmarked) [MEHP, monoethylhexyl phthalate], the “caspases 3 and 7 activation” value is given as 292.80 FSU in series [1] (setting [5]) and 1209.72 FSU in series [1] (setting [6]). The “level of ROS generated” value with TK6 cells [2] (24 hours exposure) came out at 816.53 FSU; in the series on TK6 cells [2] (48 hours exposure) it was 1518.75 FSU. In addition, in the series on TK6 cells [2] (comparison among phthalates at IC50 doses), the “ROS production relative to the parent DEHP” value is on record as “twice as much”. Besides, the entries for the “IC50 (cell viability)” value in the series with TK6 cells [3] (48 hours of exposure) and with TK6 cells [3] (72 hours of exposure) were 54.55 mg/L (≈ 196 µM) and 22.27 mg/L (≈ 80 µM), respectively. Besides, the negative-log IC50 (pIC50) was 3.60 in the series with TK6 cells [3] (setting [7]), 3.71 with TK6 cells [3] (setting [8]) and 4.10 with TK6 cells [3] (setting [9]). The mitochondrial membrane permeability in the series on TK6 cells [4] (24 hours exposure) was found to be 1630.94 FSU; in the series with TK6 cells [4] (48 hours exposure) it was 2210.09 FSU.

Consider `CCCCC(CC)COC(=O)c1ccccc1C(=O)OCC(CC)CCCC` (centres unmarked) [DEHP, diethylhexyl phthalate], for which the results for the “caspases 3 and 7 activation” value in series [1] (setting [5]) and in series [1] (setting [6]) were 122.13 FSU and 1406.94 FSU, respectively. For the same molecule, the “level of ROS generated” value with TK6 cells [2] (24 hours exposure) is recorded as 458.54 FSU; in the series on TK6 cells [2] (48 hours exposure), 793.27 FSU. Further, the “IC50 (cell viability)” value in the series with TK6 cells [3] (48 hours of exposure) stood at 91.4 mg/L (≈ 234 µM); in the series on TK6 cells [3] (72 hours of exposure) it was 39.06 mg/L (≈ 100 µM). The negative-log IC50 (pIC50) was ~3.60 and 3.60 with TK6 cells [3] (setting [7]); 3.63 with TK6 cells [3] (setting [8]); 4.00 in the series on TK6 cells [3] (setting [9]). Further, the mitochondrial membrane permeability with TK6 cells [4] (24 hours exposure) came out at 1100.85 FSU; in the series with TK6 cells [4] (48 hours exposure) it was 2505.58 FSU.

Take `CC(C)[C@@H]1NC(=O)[C@H](C)OC(=O)[C@@H](C(C)C)NC(=O)[C@@H](C(C)C)OC(=O)[C@H](C(C)C)NC(=O)[C@H](C)OC(=O)[C@@H](C(C)C)NC(=O)[C@@H](C(C)C)OC(=O)[C@H](C(C)C)NC(=O)[C@H](C)OC(=O)[C@@H](C(C)C)NC(=O)[C@@H](C(C)C)OC1=O` [valinomycin, Valinomycin, reference compound]: the mitochondrial membrane permeability was determined as 1079.18 FSU in the series on TK6 cells [4] (24 hours exposure) and 2327.65 FSU in the series with TK6 cells [4] (48 hours exposure).

As to `CN[C@@H]1C[C@H]2O[C@@](C)([C@@H]1OC)n1c3ccccc3c3c4c(c5c6ccccc6n2c5c31)C(=O)NC4` [Staurosporine, reference compound], the “caspases 3 and 7 activation” value turned out to be 1390.92 FSU in series [1] (setting [5]) and 1322.55 FSU in series [1] (setting [6]).

Take `N.N.[Cl][Pt][Cl]` [Cisplatin, cis-diammineplatinum (II) dichloride, reference compound]: the “level of ROS generated” value with TK6 cells [2] (24 hours exposure) is on record as 1348.85 FSU; in the series on TK6 cells [2] (48 hours exposure), 1575.35 FSU.

The term pIC50 denotes the IC50 on a negative log10 scale, so that one unit is a factor of ten.

(Values after PMC3217166 (Toxicology in vitro : an international journal published in …, 2011).)
